Screening data as filed in PubChem BioAssay.
LEDGF integ inh: blockers of LEDGF/p75-dependent integrase strand transfer – biochemical, TR-FRET, high throughput, primary screen; HIV-1 integrase (with human LEDGF/p75); TR-FRET IN-LEDGF/p75 DNA integration, Eu/Cy5; inhibition, % at 3.7 µM; hit rate 0.64% among 370,000;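 active = inhibition above the screen-wide mean plus 3 SD, cut at about 13% in these data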;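 note: signal is the Cy5 over europium emission ratio at 671 and 618 nm; 0% = plate median of compound wells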
TCR-CD3 inh: inhibitors of human TCR-CD3 interaction, primary screen, biochemical, fluorescence, TAMRA-labeled TCR probe; hit rate 0.37% among 360,000; T-cell receptor (TCR); inhibition, % at 9.4 µM; AID 651800, 2012; in the data active = inhibition above about 19%;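 note: recombinant mutant TCR 2C K166C tagged with TAMRA read by polarization; 0% = receptor in buffer alone and 100% = receptor with positive control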
ARFGAP1 inh: inhibitors of rat ARFGAP1 GAP activity, primary screen, biochemical, fluorescence polarization, GDP tracer | ADP-ribosylation factor GTPase-activating protein 1 (Rattus norvegicus), Q62848 | Arfgap1-stimulated ARF1 GTP hydrolysis, GDP FP detection | inhibition, % at 16.5 µM | hit rate 0.26% among 360,000;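 active = inhibition above a per-plate limit, mean inhibition of low control wells plus 3 SD, cut at about 25% in these data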;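 note: 0% = DMSO wells with enzyme and 100% = wells lacking Arfgap1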
Target sequence (Q62848 1-136 limits assumed): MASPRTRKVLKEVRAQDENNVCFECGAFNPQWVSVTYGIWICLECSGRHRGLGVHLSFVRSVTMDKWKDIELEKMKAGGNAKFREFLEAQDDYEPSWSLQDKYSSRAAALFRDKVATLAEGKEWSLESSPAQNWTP
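Assay system: purified rat His6-Arfgap1 residues 1-136 (GAP domain); Reagent: human Δ17 ARF1 bound to GTP; Dosing: 16.5 µM single point, 1.26% DMSO; Times: GTP hydrolysis reaction 2 h at 25 °C; Signal: FP, GDP Alexa 633 tracer displaced from anti-GDP antibody, 620/688 nm; Measure: % inhibition from polarization.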
ASAP1 GAP inh: inhibitors of human ASAP1 ArfGAP activity, primary screen, biochemical, fluorescence polarization; Arf-GAP with SH3 domain, ANK repeat and PH domain-containing protein 1 (Homo sapiens), …; inhibition, % at 16.5 µM; AID 624377, 2012; ASAP1-stimulated ARF1 GTP hydrolysis, GDP FP detection; hit rate 0.19% among 360,000; in the data active = inhibition above about 25%;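 note: 0% = vehicle with enzyme and substrate and 100% = no enzyme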
MBD2 inh: inhibitors of MBD2 binding to methylated DNA, primary screen, biochemical, TR-FRET, DNA-binding domain, human. MBD2 binding to methylated oligonucleotide. hit rate 0.31% among 370,000. Methyl-CpG-binding domain protein 2 (Homo sapiens), Q9UBB5. inhibition, % at 4.4 µM; in the data active = inhibition above about 13%
UHRF1 binding: UHRF1 methylated DNA binding inhibitors, primary screen, counter-screen for MBD2 inhibitor project, biochemical, TR-FRET, human UHRF1, single concentration; E3 ubiquitin-protein ligase UHRF1 (Homo sapiens), Q96T88; UHRF1 binding to methylated oligo; inhibition, % at 4.4 µM; hit rate 0.75% among 370,000; AID 687016, 2013;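 note: UHRF1 SRA domain binding a hemimethylated CpG hairpin DNA probe; 0% = median of test compound wells and 100% = reference inhibitor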
UHRF1 ctr MBD2: UHRF1 methylated DNA binding inhibitors, counter-screen for MBD2 inhibitor project, biochemical, TR-FRET, human UHRF1 | shares compounds with MBD2 inh | UHRF1 binding to methylated oligonucleotide | inhibition, % at 4.4 µM | hit rate 25% among 1,000 | AID 720530, 2013;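 note: UHRF1 SRA domain binding a labeled hemimethylated CpG hairpin DNA; 0% = vehicle only and 100% = reference inhibitor with vehicle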
MBD2 confirm: inhibitors of MBD2 binding to methylated DNA, confirmation, biochemical, TR-FRET, DNA-binding domain, human. TR-FRET MBD2-DBD binding to methylated oligonucleotide. hit rate 26% among 1,000. inhibition, % at 4.4 µM. shares compounds with MBD2 inh; in the data active = inhibition above about 14%
An asterisk follows results filed as active; x = no result given. Compounds with a hit are over-represented: about 2% of the library has one in this group of screens. Cut-off read from the data, not from the text of the source, unless noted: active = inhibition above about 21%; inactive = the rest.

SMILES	LEDGF integ inh	TCR-CD3 inh	ARFGAP1 inh	ASAP1 GAP inh	MBD2 inh	UHRF1 binding	UHRF1 ctr MBD2	MBD2 confirm
COC(=O)[C@]12CCCCC=C1N(Cc1ccc3c(c1)OCO3)C(=O)[C@H](CC(=O)N1CCC(c3ccccc3)CC1)C2	-2.1	-2.3	-5.7	-5.1	1.4	1.0	x	x
C=C(C)COC(=O)c1ccccc1C(=O)OCC1(C)CO1 (stereo not given)	-3.8	-3.1	-7.8	-14.2	-1.4	2.0	x	x
Cc1cc([N+](=O)[O-])nn1Cc1ccc(C(=O)N/N=C/c2ccc(N(C)C)cc2)cc1	-2.4	4.9	-5.9	2.2	-4.5	-2.8	x	x
CC(=O)NS(=O)(=O)c1cccnc1Nc1cccc(Cl)c1C	-4.8	1.1	5.2	4.3	0.8	1.2	x	x
O=C(Nc1ccc([N+](=O)[O-])cc1)c1ccccc1	-6.0	-4.5	-6.3	10.8	1.5	1.0	x	x
COC(=O)c1ccc(OCC(=O)c2ccccc2)cc1	11.0	2.8	-0.8	8.1	15.8*	21.1*	7.8	3.9
O=C(O)CSc1ncn[nH]1	3.2	0.5	6.9	16.9	13.5*	15.3	7.0	0.6
COc1ccc(/C=C2/SC(=S)N(n3c(C)ccc3C)C2=O)cc1	5.9	-0.4	6.1	-13.2	13.5*	21.8*	11.6	3.3
Cc1ccc(Oc2nc(CN3CCOCC3)nc3sc4c(c23)CCC(C)C4)cc1 (stereo not given)	2.8	-4.6	-0.9	-2.3	13.7*	-0.9	9.4	3.7
O=C(c1ccc(C#CC2(O)CCCCC2)cc1)N1CCN(Cc2ccccc2)CC1	-0.1	-1.8	11.9	10.2	-6.4	-2.2	x	x
CC(=O)c1ccc(S(=O)(=O)NCCC(=O)OCC(=O)N2CCCC2=O)cc1	4.1	6.2	-8.6	14.9	-0.9	-0.5	x	x
O=C(c1ccccc1F)c1cc2c(cc1[N+](=O)[O-])OCCO2	0.6	-5.3	5.5	4.6	14.6*	18.3	6.8	1.3
CC(=O)c1ccc(OCCCC(=O)Nc2cccc(S(=O)(=O)N3CCCCC3)c2)cc1	0.0	-2.6	-17.7	1.9	-6.1	-2.2	x	x
CCc1ccccc1Nc1nc(N)nc(COC(=O)CCNS(=O)(=O)c2ccccc2)n1	0.2	-3.6	9.1	-4.1	-0.8	2.4	x	x
CCn1cc(/C=C(\NC(=O)c2cc(OC)c(OC)c(OC)c2)C(=O)NCCN2CCOCC2)c2ccccc21	2.5	3.4	-0.7	-0.2	-3.7	-1.3	x	x
O=C(Cn1cnc2scc(-c3cccc([N+](=O)[O-])c3)c2c1=O)NCc1ccco1	9.8	8.1	9.3	-3.8	23.8*	11.7	23.3*	17.1*
Cc1c(C(N)=O)cc([N+](=O)[O-])cc1[N+](=O)[O-]	2.0	-5.1	-12.8	6.5	17.0*	22.5*	4.8	2.1
O=c1[nH]nc(CNc2ccc(C(F)(F)F)cc2)c2ccccc12	-1.1	5.5	9.1	10.4	-1.7	-2.3	x	x
O=C(NN=C1CCCC1)c1ccccc1[N+](=O)[O-]	-7.0	-0.9	6.1	-6.4	1.5	-0.5	x	x
Oc1ccc(N2CCN(Cc3c(-c4ccccc4)nc4ccccn34)CC2)cc1	-1.2	2.9	-5.8	-2.3	80.5*	0.2	9.5	1.7
CC1(C)CC(=O)C2=C(C1)OC(N)=C(C#N)[C@@H]2c1ccccc1[N+](=O)[O-]	1.4	-4.7	5.6	6.0	17.6*	-2.1	3.9	1.9
